ChEMBL document CHEMBL4834402, “Discovery of TAK-981, a First-in-Class Inhibitor of SUMO-Activating Enzyme for the Treatment of Cancer” (J Med Chem, 2021)
In brackets after ≈: the same amount, converted by molar mass. Activity calls are given as the source filed them. No cut-off for these calls is given here.

Assays:
[1] = Solubility of compound in 10% hydroxypropyl-beta-cyclodextrin after 24 hrs; assay type: physicochemical
[2] = Volume of distribution at steady state in rat plasma at 1 mg/kg, iv; assay type: ADME, organism-based; conditions: read-out: Vdss
[3] = target: T1, SUMO-activating enzyme (Homo sapiens) (UniProt Q9UBE0+Q9UBT2); assay: Inhibition of SAE in human OCI-Ly10 cells xenografted in NCr nude mouse assessed as reduction in SUMO2/3 protein conjugates at 25 mg/kg, iv and measured up to 24 hrs by immunohistochemistry analysis; assay type: organism-based; conditions: HCT-116, time hrs <=24
[4] = target: T2, SUMO-activating enzyme (Homo sapiens, UniProt Q9UBT2); assay: Inhibition of recombinant SAE (unknown origin) assessed as reduction in transfer of SUMO1 to UBC9 using SUMO1 as a substrate in presence of ATP at Km concentration by HTRF assay; assay type: protein-complex assay
Summary of the method: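 HTRF transthiolation assay measuring transfer of SUMO1 to UBC9, the E2 for SAE.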

[5] = Clearance in rat plasma at 1 mg/kg, iv; assay type: ADME, organism-based; conditions: in vivo
[6] = Half life in rat blood at 1 mg/kg, iv; assay type: ADME, organism-based
[7] = Half life in rat plasma at 1 mg/kg, iv; assay type: ADME, organism-based
[8] = target: T1, SUMO-activating enzyme (Homo sapiens); assay: Inhibition of SAE in human OCI-Ly10 cells xenografted in CB17 SCID mouse assessed as improvement in SUMO-inhibitor adduct durability at 25 mg/kg, iv and measured up to 48 hrs by mass spectrometry; assay type: organism-based; conditions: time hrs <=48
[9] = Inhibition of recombinant UAE (unknown origin) in presence of ATP at Km concentration by HTRF assay; set-up: species or system Homo sapiens
[10] = test system: HCT-116; assay: Cytotoxicity against human HCT116 cells assessed as reduction in cell viability after 72 hrs by CellTiter-Glo luminescent assay; assay type: functional, cell-based; conditions: HCT-116, 72 h
[11] = Volume of distribution at steady state in rat blood at 1 mg/kg, iv; assay type: ADME, organism-based; conditions: read-out: Vdss
[12] = Efflux ratio of apparent permeability across basolateral to apical side over apical to basolateral side in human Caco-2 cells; assay type: ADME, cell-based
[13] = target: T2, SUMO-activating enzyme; assay: Inhibition of SAE in human HCT116 cells assessed as redistribution of SUMO2/3 proteins from nucleus to cytosol preincubated for 2 hrs followed by compound washout and measured immediately by immunofluorescence assay; assay type: cell-based, HCT-116
Summary of the method: (§1)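 Washout format of the SUMO2/3 immunofluorescence assay in HCT116 cells. Cells were exposed to a range of concentrations for 2 h, then washed free of compound.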

[14] = Clearance in rat blood at 1 mg/kg, iv; assay type: ADME, organism-based; conditions: in vivo
[15] = target: T1, SUMO-activating enzyme (Homo sapiens); assay: Inhibition of SAE in human HCT116 cells xenografted in NCr nude mouse assessed as reduction in SUMO2/3 protein conjugates at 50 mg/kg, iv and measured up to 16 hrs by immunohistochemistry analysis; assay type: organism-based; conditions: HCT-116
Summary of the method: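 HCT-116 tumors in female Ncr nude mice, n = 3 per time point, after a single IV dose at t = 0. SUMO2/3 conjugation in tumors measured by IHC at 2, 4, 8 and 16 h. Read-out is nuclei staining positive for SUMO2/3 conjugates over total nuclei, normalized to vehicle-treated animals (time = 0 h), expressed as percent inhibition.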

[16] = target: T2, SUMO-activating enzyme; assay: Inhibition of SAE in human HCT116 cells assessed as redistribution of SUMO2/3 proteins from nucleus to cytosol preincubated for 2 hrs followed by compound washout and measured after 8 hrs by immunofluorescence assay; assay type: cell-based, HCT-116; summary of the method: as §1
[17] = test system: HCT-116; assay: Antitumor activity against human HCT-116 cells xenografted in Ncr/nude mouse assessed as tumor growth inhibition at 50 mg/kg, iv administered thrice per week for 21 days and measured twice weekly; assay type: functional, organism-based; conditions: time 21.0 day
Summary of the method: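 Female Ncr/nude mice carrying HCT-116 tumors (~200 mm3) were randomized, n = 8/group, with treatment from Day 1. Schedules were QD x21 (Days 1–21) or QD x3/week (three consecutive dosing days, four off). Tumor volume was measured twice weekly.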

[18] = Oral bioavailability in rat plasma at 10 mg/kg; assay type: ADME, organism-based
[19] = target: Carbonic anhydrase 2 (Homo sapiens, UniProt P00918); assay: Inhibition of recombinant human CA2 expressed in Escherichia coli using fluorescein diacetate as substrate at […] by fluorometric esterase assay
[20] = AUC in rat blood at 10 mg/kg, po; assay type: ADME, organism-based; set-up: dose 10 mg/kg
[21] = Lipophilicity, logD of compound at pH 7.4; assay type: physicochemical; conditions: buffer
[22] = test system: OCI-Ly10; assay: Cytotoxicity against human OCI-LY10 cells assessed as reduction in cell viability after 72 hrs by CellTiter-Glo luminescent assay; assay type: functional, cell-based; conditions: OCI-Ly10, 72 h
[23] = Apparent permeability across basolateral to apical side in human Caco2 cells; assay type: ADME, cell-based; conditions: Caco-2
[24] = target: T3, NEDD8 activating enzyme (Homo sapiens, UniProt Q8TBC4); assay: Inhibition of recombinant NAE (unknown origin) in presence of ATP at Km concentration by HTRF assay; assay type: protein-complex assay
T3 sequence (Q8TBC4 whole entry): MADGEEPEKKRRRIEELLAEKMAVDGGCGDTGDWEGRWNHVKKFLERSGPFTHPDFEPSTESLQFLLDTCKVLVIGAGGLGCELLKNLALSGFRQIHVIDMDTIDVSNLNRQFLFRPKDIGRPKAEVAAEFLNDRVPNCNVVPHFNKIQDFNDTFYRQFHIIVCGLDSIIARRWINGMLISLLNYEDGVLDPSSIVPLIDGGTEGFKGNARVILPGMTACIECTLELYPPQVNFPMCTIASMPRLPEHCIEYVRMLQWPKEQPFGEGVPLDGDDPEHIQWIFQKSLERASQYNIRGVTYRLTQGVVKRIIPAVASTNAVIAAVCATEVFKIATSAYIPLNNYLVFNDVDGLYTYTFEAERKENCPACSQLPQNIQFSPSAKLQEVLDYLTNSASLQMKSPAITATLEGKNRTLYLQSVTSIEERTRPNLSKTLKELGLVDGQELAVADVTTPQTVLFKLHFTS
T3 sequence (Q13564 whole entry): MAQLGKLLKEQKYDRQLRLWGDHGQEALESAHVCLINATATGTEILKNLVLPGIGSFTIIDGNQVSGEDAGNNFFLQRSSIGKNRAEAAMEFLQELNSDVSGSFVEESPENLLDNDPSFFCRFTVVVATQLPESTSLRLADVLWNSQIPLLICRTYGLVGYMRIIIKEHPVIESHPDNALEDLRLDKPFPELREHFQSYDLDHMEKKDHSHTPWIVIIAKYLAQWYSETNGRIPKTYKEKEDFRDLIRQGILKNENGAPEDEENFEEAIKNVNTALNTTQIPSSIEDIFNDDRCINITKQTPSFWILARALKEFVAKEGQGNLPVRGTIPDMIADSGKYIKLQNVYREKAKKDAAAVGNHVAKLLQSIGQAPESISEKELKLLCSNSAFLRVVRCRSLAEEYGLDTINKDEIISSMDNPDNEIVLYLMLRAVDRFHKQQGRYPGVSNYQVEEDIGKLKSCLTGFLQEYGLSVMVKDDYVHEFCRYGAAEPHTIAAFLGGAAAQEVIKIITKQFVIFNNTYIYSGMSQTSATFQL

[25] = Apparent permeability across apical to basolateral side in human Caco2 cells; assay type: ADME, cell-based; conditions: Caco-2
[26] = Oral bioavailability in rat blood at 10 mg/kg; assay type: ADME, organism-based

T2 sequence (Q9UBE0 whole entry): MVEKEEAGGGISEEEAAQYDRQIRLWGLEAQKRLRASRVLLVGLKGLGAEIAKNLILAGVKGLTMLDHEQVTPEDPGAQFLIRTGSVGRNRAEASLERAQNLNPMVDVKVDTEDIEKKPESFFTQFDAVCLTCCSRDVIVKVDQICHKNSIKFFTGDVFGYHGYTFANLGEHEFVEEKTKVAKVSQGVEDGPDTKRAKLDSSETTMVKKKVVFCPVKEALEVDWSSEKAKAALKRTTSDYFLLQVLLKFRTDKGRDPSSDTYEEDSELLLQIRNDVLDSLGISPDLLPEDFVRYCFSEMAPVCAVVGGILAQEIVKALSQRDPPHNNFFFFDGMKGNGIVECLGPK
T2 sequence (Q9UBT2 whole entry): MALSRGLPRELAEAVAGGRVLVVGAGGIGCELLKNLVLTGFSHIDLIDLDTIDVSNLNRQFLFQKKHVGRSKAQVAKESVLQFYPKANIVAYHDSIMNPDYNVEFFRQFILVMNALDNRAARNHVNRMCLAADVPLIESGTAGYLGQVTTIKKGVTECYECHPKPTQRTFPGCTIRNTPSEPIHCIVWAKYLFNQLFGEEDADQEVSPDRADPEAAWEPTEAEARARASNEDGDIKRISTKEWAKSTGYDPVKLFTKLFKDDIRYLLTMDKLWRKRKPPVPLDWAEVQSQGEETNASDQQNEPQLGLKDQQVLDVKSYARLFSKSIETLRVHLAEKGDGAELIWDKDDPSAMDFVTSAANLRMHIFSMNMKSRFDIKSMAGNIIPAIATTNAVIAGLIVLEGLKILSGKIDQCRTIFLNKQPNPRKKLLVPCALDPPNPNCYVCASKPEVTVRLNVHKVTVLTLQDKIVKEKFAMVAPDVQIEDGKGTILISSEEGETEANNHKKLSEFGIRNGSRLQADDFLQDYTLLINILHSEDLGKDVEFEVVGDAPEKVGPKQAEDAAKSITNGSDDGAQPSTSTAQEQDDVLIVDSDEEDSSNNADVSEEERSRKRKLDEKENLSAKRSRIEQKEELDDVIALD

solubility at 24 h [1]: 20 mg/mL (≈ 34.6 mM)
Vd [2]: 8.5 L/kg
clearance [5]: 61.7 mL/min/kg
half-life [6]: 2.6 h
half-life [7]: 2.1 h
IC50 [9]: > 1000 nM
Vd [11]: 0.2 L/kg
efflux ratio [12]: > 16
clearance [14]: 1.67 mL/min/kg
bioavailability [18]: 7.3%
IC50 [19]: 20 nM
AUC [20]: 32 µM·h
logD [21]: 2.1
Papp B→A [23]: 46 ×10⁻⁶ cm/s
IC50 [24]: 960 nM
Papp A→B [25]: 0.3 ×10⁻⁶ cm/s
bioavailability [26]: 10%
SMILES: Cc1sc(C(=O)c2cncnc2N[C@@H]2C[C@H](COS(N)(=O)=O)[C@@H](O)C2)cc1[C@@H]1NCCc2ccc(Cl)cc21
inhibition [3]: Active
IC50 [4]: 1 nM
inhibition [8]: Active
EC50 [10]: 63 nM
IC50 [13]: 32 nM
inhibition [15]: Active
IC50 [16]: 46 nM
Activity [17]: Active
EC50 [22]: 4 nM
